Test results as given in ChEMBL document CHEMBL1124042, “Synthesis and potential antipsychotic activity of 1H-imidazo[1,2-c]pyrazolo[3,4-e]pyrimidines” (J Med Chem, 1988).

How the values were obtained:
[1] = target: Voltage-gated L-type calcium channel (Rattus norvegicus, UniProt P22002+Q02485+P27732); assay: Displacement of [3H]nitrendipine from L-type [Ca2+] channel of rat brain; type: tissue-based
Rattus norvegicus [2] = assay: Inhibition of self-stimulation in rats after the compound administered through perorally; type: functional; conditions: po
In short: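 Suppression of high base line self-stimulation in rats after oral dosing. Read-out is ED50 in mg/kg.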

Mus musculus = assay: Inhibition of induction of ataxia in mouse after intraperitoneal administration; type: functional; conditions: ip
[3] = target: T1, Adrenergic receptor alpha-1 (Rattus norvegicus, UniProt P15823+P23944+P43140); assay: Displacement of [3H]WB-4101 from alpha-1 adrenergic receptor in rat brain; type: tissue-based
T1 sequence (P15823 whole entry): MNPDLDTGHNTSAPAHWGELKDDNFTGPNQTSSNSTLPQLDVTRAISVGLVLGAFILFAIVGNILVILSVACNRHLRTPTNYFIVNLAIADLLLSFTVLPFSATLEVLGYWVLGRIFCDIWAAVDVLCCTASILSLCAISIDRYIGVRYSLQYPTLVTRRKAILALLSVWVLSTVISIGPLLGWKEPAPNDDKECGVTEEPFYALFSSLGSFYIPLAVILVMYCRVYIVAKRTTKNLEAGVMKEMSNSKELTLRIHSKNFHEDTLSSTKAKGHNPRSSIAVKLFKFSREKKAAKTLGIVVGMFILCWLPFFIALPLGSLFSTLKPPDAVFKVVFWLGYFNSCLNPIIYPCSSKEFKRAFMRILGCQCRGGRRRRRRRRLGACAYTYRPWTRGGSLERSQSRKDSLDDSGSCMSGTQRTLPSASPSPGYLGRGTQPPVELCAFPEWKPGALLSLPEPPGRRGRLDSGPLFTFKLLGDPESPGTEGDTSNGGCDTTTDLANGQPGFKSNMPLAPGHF
T1 sequence (P23944 whole entry): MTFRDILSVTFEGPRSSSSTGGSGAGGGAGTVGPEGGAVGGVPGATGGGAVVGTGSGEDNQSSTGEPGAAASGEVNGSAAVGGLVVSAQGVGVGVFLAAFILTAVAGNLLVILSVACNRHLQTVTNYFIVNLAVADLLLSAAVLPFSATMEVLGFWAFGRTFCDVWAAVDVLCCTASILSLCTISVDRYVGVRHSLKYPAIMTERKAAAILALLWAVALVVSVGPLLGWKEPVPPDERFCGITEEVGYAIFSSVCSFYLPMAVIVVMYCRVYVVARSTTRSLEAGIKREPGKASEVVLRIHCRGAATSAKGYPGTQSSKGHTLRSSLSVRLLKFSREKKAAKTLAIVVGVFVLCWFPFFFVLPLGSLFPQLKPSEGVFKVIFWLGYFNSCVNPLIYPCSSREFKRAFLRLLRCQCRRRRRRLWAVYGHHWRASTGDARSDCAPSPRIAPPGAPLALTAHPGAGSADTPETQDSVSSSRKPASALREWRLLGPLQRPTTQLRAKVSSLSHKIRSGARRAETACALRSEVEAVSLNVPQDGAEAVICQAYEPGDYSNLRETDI
T1 sequence (P43140 whole entry): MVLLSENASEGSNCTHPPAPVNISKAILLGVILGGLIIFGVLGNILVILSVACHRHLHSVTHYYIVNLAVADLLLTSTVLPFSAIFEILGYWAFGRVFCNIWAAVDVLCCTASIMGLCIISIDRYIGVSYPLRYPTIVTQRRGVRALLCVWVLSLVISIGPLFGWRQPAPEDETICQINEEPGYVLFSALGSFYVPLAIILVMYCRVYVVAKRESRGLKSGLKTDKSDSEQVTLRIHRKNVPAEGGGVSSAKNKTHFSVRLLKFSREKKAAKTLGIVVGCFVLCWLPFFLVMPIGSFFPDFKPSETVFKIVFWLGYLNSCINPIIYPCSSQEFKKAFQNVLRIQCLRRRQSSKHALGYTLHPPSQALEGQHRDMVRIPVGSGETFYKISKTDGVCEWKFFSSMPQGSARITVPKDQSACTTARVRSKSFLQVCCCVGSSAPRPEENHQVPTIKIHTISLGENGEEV
In short: (§1)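 Rat brain radioligand displacement binding. IC50 values (μM) were derived by nonlinear regression from four or five concentrations of compound.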

[4] = target: Beta-1 adrenergic receptor (Rattus norvegicus, UniProt P18090); assay: Displacement of [3H]DHA (Dihydroalprenolol) from beta-1 adrenergic receptor in rat brain; type: tissue-based; in short: as §1
Rattus norvegicus [5] = assay: Inhibition of locomotion in rats after the compound administered through perorally; type: functional; conditions: po
In short: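 Oral dosing in rats, with spontaneous locomotor activity scored alongside ataxia. ED50 reported ± SEM.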

Adenosine receptor A1 = target: T2, Adenosine receptor A1 (Rattus norvegicus, UniProt P25099); assay: Displacement of [3H]CHA (N6-Cyclohexyl adenosine) from adenosine A1 receptor in rat brain; type: tissue-based; in short: as §1
T2 sequence (P25099 whole entry): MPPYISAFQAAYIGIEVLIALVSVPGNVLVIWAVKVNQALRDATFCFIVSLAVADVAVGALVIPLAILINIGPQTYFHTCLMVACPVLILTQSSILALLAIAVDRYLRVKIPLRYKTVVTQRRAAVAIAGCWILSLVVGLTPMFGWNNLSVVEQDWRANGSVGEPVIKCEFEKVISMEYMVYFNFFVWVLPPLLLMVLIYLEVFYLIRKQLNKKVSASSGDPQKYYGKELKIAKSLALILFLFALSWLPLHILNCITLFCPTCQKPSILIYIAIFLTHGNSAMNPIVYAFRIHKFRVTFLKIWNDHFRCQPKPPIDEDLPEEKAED

D(1A) dopamine receptor = D(1A) dopamine receptor (Rattus norvegicus, UniProt P18901); assay: Displacement of [3H]cis-flupenthixol from Dopamine receptor D1 in rat brain; type: tissue-based
Monkey = assay: Inhibition of Sidman avoidance in squirrel monkeys after the compound administered through perorally; type: functional; conditions: in Saimiri, po
In short: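 Oral dosing in squirrel monkeys trained on continuous (Sidman) avoidance responding. ED50 reported ± SEM.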

Beta-1 adrenergic receptor, sequence (P18090 whole entry): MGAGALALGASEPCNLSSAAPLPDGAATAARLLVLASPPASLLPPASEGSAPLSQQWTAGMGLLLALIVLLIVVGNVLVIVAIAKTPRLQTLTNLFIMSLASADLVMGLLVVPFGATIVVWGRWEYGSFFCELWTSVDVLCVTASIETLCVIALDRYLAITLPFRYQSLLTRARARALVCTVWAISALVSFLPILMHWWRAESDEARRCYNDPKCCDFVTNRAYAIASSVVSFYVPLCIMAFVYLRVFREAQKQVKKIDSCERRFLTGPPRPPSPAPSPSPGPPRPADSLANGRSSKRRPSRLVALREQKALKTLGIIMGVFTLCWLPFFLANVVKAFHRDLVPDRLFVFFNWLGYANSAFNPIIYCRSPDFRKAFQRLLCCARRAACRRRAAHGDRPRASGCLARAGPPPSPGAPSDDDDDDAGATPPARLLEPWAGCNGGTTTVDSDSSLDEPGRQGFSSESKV
D(1A) dopamine receptor, sequence (P18901 whole entry): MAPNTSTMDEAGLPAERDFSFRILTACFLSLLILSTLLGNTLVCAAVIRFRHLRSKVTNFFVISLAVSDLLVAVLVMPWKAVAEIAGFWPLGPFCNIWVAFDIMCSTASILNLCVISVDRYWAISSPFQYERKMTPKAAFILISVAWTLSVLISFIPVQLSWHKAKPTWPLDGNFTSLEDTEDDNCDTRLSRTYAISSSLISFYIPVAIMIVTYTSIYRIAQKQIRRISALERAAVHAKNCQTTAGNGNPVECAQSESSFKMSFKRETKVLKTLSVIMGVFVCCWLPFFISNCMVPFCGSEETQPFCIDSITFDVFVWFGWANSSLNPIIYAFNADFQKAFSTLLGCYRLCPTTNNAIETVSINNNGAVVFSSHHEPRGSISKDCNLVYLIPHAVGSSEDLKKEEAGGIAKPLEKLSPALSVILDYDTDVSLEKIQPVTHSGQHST

IC50 [1]: > 10 µM
IC50 [3]: > 10 µM
IC50 [4]: > 10 µM
IC50 (Adenosine receptor A1): > 10 µM
IC50 (D(1A) dopamine receptor): > 10 µM
SMILES: CCC1CN2C(C)=Nc3c(C)nn(C)c3C2=N1 (centres undefined)
ED50 (Rattus norvegicus [2]): 10.8 mg/kg
ED50 (Mus musculus): > 100 mg/kg
ED50 (Rattus norvegicus [5]): 15.5 mg/kg
ED50 (Monkey): 7.25 mg/kg
